In ChEMBL document CHEMBL1129753, “N-terminus urea-substituted chemotactic peptides: new potent agonists and antagonists toward the neutrophil fMLF receptor” (J Med Chem, 1996):

Tests used:
fMet-Leu-Phe receptor [1] = target: T1, fMet-Leu-Phe receptor (Homo sapiens, UniProt P21462); assay: Antagonistic activity was determined by measuring the ability to inhibit superoxide production (stimulated by fMLF) using human neutrophils; type: functional
T1 sequence (P21462 whole entry): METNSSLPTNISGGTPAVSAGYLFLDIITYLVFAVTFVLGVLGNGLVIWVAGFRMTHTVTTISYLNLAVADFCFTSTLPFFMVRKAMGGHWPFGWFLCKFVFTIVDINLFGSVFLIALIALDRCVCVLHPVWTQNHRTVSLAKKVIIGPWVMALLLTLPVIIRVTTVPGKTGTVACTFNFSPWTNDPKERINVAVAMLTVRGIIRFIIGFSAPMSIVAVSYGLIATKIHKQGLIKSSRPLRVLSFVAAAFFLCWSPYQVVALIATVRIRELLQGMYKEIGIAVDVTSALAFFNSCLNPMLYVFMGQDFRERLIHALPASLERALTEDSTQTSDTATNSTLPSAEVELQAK
In short: (§1)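 Human neutrophils stimulated with fMLF, with the peptide present. Antagonism is the inhibition of fMLF-driven superoxide production, read as cytochrome C reduction. Values are mean ± SE of 2–3 independent experiments.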

fMet-Leu-Phe receptor [2] = target: T1, fMet-Leu-Phe receptor; assay: Agonistic activity was determined by measuring the ability to induce superoxide production(as measured by reduction of cytochrome C) using human neutrophils; NA= No activity at 30 uM; type: functional
In short: (§2)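 Human neutrophils; agonist read-out is superoxide generation induced by the peptide, followed as cytochrome C reduction. Values are mean ± SE of 2–3 independent experiments.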

fMet-Leu-Phe receptor [3] = target: T1, fMet-Leu-Phe receptor; assay: Binding affinity towards fMLF receptor using human neutrophils
In short: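 Competition binding on human neutrophils: the peptide displaces tritiated fMLF from the fMLF receptor. Values are mean ± SE of 2–3 independent experiments.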

Homo sapiens [4] = species: Homo sapiens; assay: Antagonistic activity was determined by measuring the compound's ability to inhibit superoxide production (stimulated by fMLF) using human neutrophils; NA= No activity at 30 uM; type: functional, organism-based; in short: as §1
fMet-Leu-Phe receptor [5] = target: T1, fMet-Leu-Phe receptor; assay: Agonistic activity was determined by measuring the ability to induce superoxide production(as measured by reduction of cytochrome C) using human neutrophils; type: functional; in short: as §2
Homo sapiens [6] = species: Homo sapiens; assay: Agonistic activity was determined by measuring the compound's ability to induce superoxide production(as measured by reduction of cytochrome C) using human neutrophils; NA= No activity at 30 uM.; type: functional, organism-based; in short: as §2
[7] = Agonistic activity was determined by measuring the compound's ability to induce superoxide production(as measured by reduction of cytochrome C) using human neutrophils; type: functional; in short: as §2

SMILES: CC(C)C[C@@H](NC(=O)[C@H](Cc1ccccc1)NC(=O)[C@@H](CC(C)C)NC(=O)[C@H](Cc1ccccc1)NC(=O)Nc1ccccc1)C(=O)N[C@@H](Cc1ccccc1)C(=O)O
- IC50 (fMet-Leu-Phe receptor [1]): 0.5 µM
- EC50 (fMet-Leu-Phe receptor [2]): Not Active
- IC50 (fMet-Leu-Phe receptor [3]): 0.05 µM

SMILES: CSCC[C@H](NC(=O)NCc1ccccc1)C(=O)N[C@@H](CC(C)C)C(=O)N[C@@H](Cc1ccccc1)C(=O)O
- IC50 (fMet-Leu-Phe receptor [1]): 0.6 µM
- IC50 (fMet-Leu-Phe receptor [3]): 0.8 µM

SMILES: COc1ccc(NC(=O)N[C@@H](CCSC)C(=O)N[C@@H](CC(C)C)C(=O)NC(Cc2ccccc2)C(=O)O)cc1 (stereo not given in full)
- IC50 (Homo sapiens [4]): Not Active
- EC50 (fMet-Leu-Phe receptor [5]): 0.001 µM
- IC50 (fMet-Leu-Phe receptor [3]): 0.002 µM

SMILES: CC(C)C[C@@H](NC(=O)[C@H](Cc1ccccc1)NC(=O)[C@@H](CC(C)C)NC(=O)[C@H](Cc1ccccc1)NC(N)=O)C(=O)N[C@@H](Cc1ccccc1)C(=O)O
- IC50 (fMet-Leu-Phe receptor [1]): 0.1 µM
- IC50 (fMet-Leu-Phe receptor [3]): 0.8 µM
- EC50 (Homo sapiens [6]): Not Active

SMILES: CC(C)C[C@@H](NC(=O)[C@H](Cc1ccccc1)NC(=O)[C@@H](CC(C)C)NC(=O)[C@H](Cc1ccccc1)NC(=O)NC12CC3CC(CC(C3)C1)C2)C(=O)N[C@@H](Cc1ccccc1)C(=O)O
- IC50 (fMet-Leu-Phe receptor [1]): 0.3 µM
- EC50 (fMet-Leu-Phe receptor [2]): Not Active
- IC50 (fMet-Leu-Phe receptor [3]): 0.02 µM

SMILES: CSCC[C@H](NC(=O)NC(C)(C)C)C(=O)N[C@@H](CC(C)C)C(=O)N[C@@H](Cc1ccccc1)C(=O)O
- IC50 (fMet-Leu-Phe receptor [1]): 2 µM
- EC50 (fMet-Leu-Phe receptor [2]): Not Active
- IC50 (fMet-Leu-Phe receptor [3]): 3 µM

SMILES: CC(C)C[C@@H](NC(=O)[C@H](Cc1ccccc1)NC(=O)[C@@H](CC(C)C)NC(=O)[C@H](Cc1ccccc1)NC(=O)NC(C)C)C(=O)N[C@@H](Cc1ccccc1)C(=O)O
- IC50 (fMet-Leu-Phe receptor [1]): 0.5 µM
- EC50 (fMet-Leu-Phe receptor [2]): Not Active
- IC50 (fMet-Leu-Phe receptor [3]): 0.2 µM

SMILES: CSCC[C@H](NC(=O)NC12CC3CC(CC(C3)C1)C2)C(=O)N[C@@H](CC(C)C)C(=O)N[C@@H](Cc1ccccc1)C(=O)O
- IC50 (fMet-Leu-Phe receptor [1]): 2 µM
- IC50 (fMet-Leu-Phe receptor [3]): 0.9 µM

SMILES: Cc1cccc(NC(=O)N[C@@H](Cc2ccccc2)C(=O)N[C@H](CC(C)C)C(=O)N[C@@H](Cc2ccccc2)C(=O)N[C@H](CC(C)C)C(=O)N[C@@H](Cc2ccccc2)C(=O)O)c1
- IC50 (fMet-Leu-Phe receptor [1]): 0.02 µM
- EC50 (fMet-Leu-Phe receptor [2]): Not Active
- IC50 (fMet-Leu-Phe receptor [3]): 0.2 µM

SMILES: CSCC[C@H](NC(=O)Nc1ccccc1)C(=O)N[C@@H](CC(C)C)C(=O)N[C@@H](Cc1ccccc1)C(=O)O
- IC50 (Homo sapiens [4]): Not Active
- EC50 (fMet-Leu-Phe receptor [5]): 0.04 µM
- IC50 (fMet-Leu-Phe receptor [3]): 0.03 µM

SMILES: CSCC[C@H](NC(=O)NCC(C)C)C(=O)N[C@@H](CC(C)C)C(=O)N[C@@H](Cc1ccccc1)C(=O)O
- IC50 (fMet-Leu-Phe receptor [1]): 4 µM
- EC50 (fMet-Leu-Phe receptor [2]): Not Active
- IC50 (fMet-Leu-Phe receptor [3]): 1 µM

SMILES: CCCNC(=O)N[C@@H](CCSC)C(=O)N[C@@H](CC(C)C)C(=O)N[C@@H](Cc1ccccc1)C(=O)O
- IC50 (fMet-Leu-Phe receptor [1]): 3 µM
- EC50 (fMet-Leu-Phe receptor [2]): Not Active
- IC50 (fMet-Leu-Phe receptor [3]): 2 µM

SMILES: CSCC[C@H](NC(=O)Nc1cccc(C)c1)C(=O)N[C@@H](CC(C)C)C(=O)N[C@@H](Cc1ccccc1)C(=O)O
- IC50 (fMet-Leu-Phe receptor [1]): 1.6 µM
- EC50 (fMet-Leu-Phe receptor [5]): 0.9 µM
- IC50 (fMet-Leu-Phe receptor [3]): 0.1 µM

SMILES: CSCC[C@H](NC(=O)Nc1ccc(C)cc1)C(=O)N[C@@H](CC(C)C)C(=O)N[C@@H](Cc1ccccc1)C(=O)O
- IC50 (Homo sapiens [4]): Not Active
- EC50 (fMet-Leu-Phe receptor [5]): 0.002 µM
- IC50 (fMet-Leu-Phe receptor [3]): 0.002 µM

SMILES: CSCC[C@H](NC(=O)Nc1ccc(Cl)cc1)C(=O)N[C@@H](CC(C)C)C(=O)N[C@@H](Cc1ccccc1)C(=O)O
- IC50 (Homo sapiens [4]): Not Active
- EC50 (fMet-Leu-Phe receptor [5]): 0.001 µM
- IC50 (fMet-Leu-Phe receptor [3]): 0.002 µM

SMILES: CSCC[C@H](NC(=O)NC(C)C)C(=O)N[C@@H](CC(C)C)C(=O)N[C@@H](Cc1ccccc1)C(=O)O
- IC50 (fMet-Leu-Phe receptor [1]): 5 µM
- IC50 (fMet-Leu-Phe receptor [3]): 2 µM

SMILES: CSCC[C@H](NC(N)=O)C(=O)N[C@@H](CC(C)C)C(=O)N[C@@H](Cc1ccccc1)C(=O)O
- EC50 (fMet-Leu-Phe receptor [5]): 3 µM
- IC50 (fMet-Leu-Phe receptor [3]): 2 µM

SMILES: CCCCNC(=O)N[C@@H](Cc1ccccc1)C(=O)N[C@H](CC(C)C)C(=O)N[C@@H](Cc1ccccc1)C(=O)N[C@H](CC(C)C)C(=O)N[C@@H](Cc1ccccc1)C(=O)O
- IC50 (fMet-Leu-Phe receptor [1]): 0.6 µM
- EC50 (fMet-Leu-Phe receptor [2]): Not Active
- IC50 (fMet-Leu-Phe receptor [3]): 0.3 µM

SMILES: CCNC(=O)N[C@@H](CCSC)C(=O)N[C@@H](CC(C)C)C(=O)N[C@@H](Cc1ccccc1)C(=O)O
- IC50 (fMet-Leu-Phe receptor [1]): 3 µM
- EC50 (fMet-Leu-Phe receptor [2]): Not Active
- IC50 (fMet-Leu-Phe receptor [3]): 1 µM

SMILES: C=C(C)NC(=O)N[C@@H](CCSC)C(=O)N[C@@H](CC(C)C)C(=O)N[C@@H](Cc1ccccc1)C(=O)O
- IC50 (fMet-Leu-Phe receptor [3]): 0.3 µM
- EC50 [7]: 0.4 µM

SMILES: CCCCNC(=O)N[C@@H](CCSC)C(=O)N[C@@H](CC(C)C)C(=O)N[C@@H](Cc1ccccc1)C(=O)O
- EC50 (fMet-Leu-Phe receptor [5]): 0.3 µM
- IC50 (fMet-Leu-Phe receptor [3]): 0.3 µM

SMILES: CNC(=O)N[C@@H](CCSC)C(=O)N[C@@H](CC(C)C)C(=O)N[C@@H](Cc1ccccc1)C(=O)O
- IC50 (fMet-Leu-Phe receptor [1]): 2 µM
- EC50 (fMet-Leu-Phe receptor [2]): Not Active
- IC50 (fMet-Leu-Phe receptor [3]): 3 µM
